Results as given in ChEMBL document CHEMBL2429859, “Inhibiting aberrant signal transducer and activator of transcription protein activation with tetrapodal, small molecule Src homology 2 domain binders: promising agents against multiple myeloma” (J Med Chem, 2013).
Calls of active or inactive are those of the source. The rule behind the calls is not given here.

How the values were obtained:
XG6 [1] = assay: Induction of apoptosis in human XG6 cells at 10 to 15 uM by annexin V/propidium iodide staining-based flow cytometric analysis; assay type: functional, cell-based
Summary of the method: (§1)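 Apoptosis was measured by flow cytometry of Annexin V and propidium iodide staining. Viable, early apoptotic and late apoptotic cells were scored by quadrant, with time points at 24 and 48 h.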

RPMI-8226 [2] = assay: Induction of apoptosis in human RPMI8226 cells at 10 to 15 uM by annexin V/propidium iodide staining-based flow cytometric analysis; assay type: functional, cell-based; conditions: TDE = time-dependent effect; summary of the method: as §1
JJN-3 [3] = assay: Induction of apoptosis in human JJN-3 cells assessed as induction of PARP cleavage at 5 to 10 uM by Western blot analysis; assay type: functional, cell-based
Summary of the method: (§2)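 Treated cells were washed in cold PBS and lysed 30 min on ice in Tris-HCl pH 7.4/NaCl/EDTA/1% NP-40 with PMSF, vanadate and protease inhibitors. Lysates were Bradford-normalized, and 10-30 µg protein was run on 7-10% SDS-PAGE and transferred to PVDF. Blots were blocked in 5% BSA/TBST, probed overnight at 4 °C, then with HRP secondary, and detected by ECL.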

XG6 [4] = assay: Cytotoxicity against human XG6 cells assessed as cell viability at 7.5 uM after 72 hrs by MTT assay; assay type: functional, cell-based
Summary of the method: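 Myeloma lines were seeded at 1-3 x 10^4 cells per well onto compound or vehicle, in triplicate, and cultured 72 h at 37 °C in 5% CO2. Viability was measured colorimetrically by MTT assay relative to DMSO control. EC50 was fitted to a standard dose-response curve where applicable.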

[5] = biological target: T1, Signal transducer and activator of transcription 3 (Homo sapiens, UniProt P40763); assay: Inhibition of Stat3-mediated luciferase expression in human XG6 cells at 7.5 to 15 uM after 6 hrs relative to control; assay type: cell-based
Summary of the method: (§3)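 Myeloma cells stably carried a Stat3-driven firefly luciferase reporter (puromycin-selected) and a CMV-driven Renilla luciferase internal control (hygromycin-selected), each selected for 2 weeks. After drug treatment, dual luciferase activity was read as relative luciferase units, firefly/Renilla.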

[6] = biological target: T1, Signal transducer and activator of transcription 3; assay: Inhibition of Stat3-mediated luciferase expression in human 8226 cells at 7.5 to 15 uM after 6 hrs relative to control; assay type: cell-based; summary of the method: as §3
JJN-3 [7] = assay: Inhibition of total Stat3 level in human JJN-3 cells at 5 to 10 uM after 6 hrs by Western blot analysis; assay type: functional, cell-based; summary of the method: as §2
[8] = Cytotoxicity against BMNC isolated from multiple myeloma patient assessed as inhibition of hematopoietic progenitor colony formation at 30 uM; conditions: human
[9] = Cytotoxicity against CD138-negative BMNC isolated from multiple myeloma patient assessed as cell viability at > 20 uM; conditions: human
Summary of the method: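 Bone marrow mononuclear cells were isolated by Ficoll-Paque separation from 6 myeloma patient aspirates, cultured, and treated with compound. Cells were stained for CD138 and Annexin V, and the decrease in CD138+ (myeloma) and CD138- (non-myeloma) populations was reported.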

[10] = biological target: T2, Tyrosine-protein kinase JAK3 (Homo sapiens) (UniProt P52333); assay: Inhibition of JAK3 JH1 domain (unknown origin) assessed as residual activity at 5 uM relative to control
T2 sequence (whole entry): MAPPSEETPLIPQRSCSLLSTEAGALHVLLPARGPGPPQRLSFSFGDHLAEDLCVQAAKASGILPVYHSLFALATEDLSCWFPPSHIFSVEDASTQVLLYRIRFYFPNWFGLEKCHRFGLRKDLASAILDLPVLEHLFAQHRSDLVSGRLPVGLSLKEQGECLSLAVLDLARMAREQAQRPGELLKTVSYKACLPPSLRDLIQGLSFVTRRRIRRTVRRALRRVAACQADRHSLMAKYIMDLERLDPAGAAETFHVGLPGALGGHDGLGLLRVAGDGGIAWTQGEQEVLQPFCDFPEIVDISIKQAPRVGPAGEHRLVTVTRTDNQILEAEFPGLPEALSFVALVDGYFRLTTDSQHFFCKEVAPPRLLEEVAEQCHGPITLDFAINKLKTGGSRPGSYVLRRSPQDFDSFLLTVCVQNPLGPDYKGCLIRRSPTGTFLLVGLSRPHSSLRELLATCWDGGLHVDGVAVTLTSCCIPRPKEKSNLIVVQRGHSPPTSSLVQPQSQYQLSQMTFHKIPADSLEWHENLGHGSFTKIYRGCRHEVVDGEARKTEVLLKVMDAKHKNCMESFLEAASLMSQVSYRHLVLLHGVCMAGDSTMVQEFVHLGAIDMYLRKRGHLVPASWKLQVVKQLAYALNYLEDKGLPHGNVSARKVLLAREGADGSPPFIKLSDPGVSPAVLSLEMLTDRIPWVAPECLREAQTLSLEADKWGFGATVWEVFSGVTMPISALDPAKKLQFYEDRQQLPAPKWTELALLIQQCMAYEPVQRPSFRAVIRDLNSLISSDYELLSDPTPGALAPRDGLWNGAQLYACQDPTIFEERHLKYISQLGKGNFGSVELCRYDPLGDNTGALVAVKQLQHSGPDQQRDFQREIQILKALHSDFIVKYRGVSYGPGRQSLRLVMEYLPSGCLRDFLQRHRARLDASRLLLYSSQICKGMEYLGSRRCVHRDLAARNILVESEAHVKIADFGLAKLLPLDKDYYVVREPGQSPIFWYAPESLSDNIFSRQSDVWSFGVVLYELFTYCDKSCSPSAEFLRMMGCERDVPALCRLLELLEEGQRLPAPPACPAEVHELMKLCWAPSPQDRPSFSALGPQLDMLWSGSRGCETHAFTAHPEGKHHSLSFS
Summary of the method: (§4)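 Kinase profiling used a KinomeScan at 5 µM across 132 kinases, including 37 with SH2 domains.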

[11] = biological target: Tyrosine-protein kinase JAK2 (Homo sapiens) (UniProt O60674); assay: Inhibition of JAK2 JH1 domain (unknown origin) assessed as residual activity at 5 uM relative to control; summary of the method: as §4
[12] = biological target: Tyrosine-protein kinase JAK1 (Homo sapiens) (UniProt P23458); assay: Inhibition of JAK1 (unknown origin) assessed as residual activity at 5 uM relative to control; summary of the method: as §4
JJN-3 [13] = assay: Induction of apoptosis in human JJN-3 cells at 10 to 20 uM by annexin V/propidium iodide staining-based flow cytometric analysis; assay type: functional, cell-based; summary of the method: as §1
XG6 [14] = assay: Induction of apoptosis in human XG6 cells at 10 to 20 uM by annexin V/propidium iodide staining-based flow cytometric analysis; assay type: functional, cell-based; summary of the method: as §1
RPMI-8226 [15] = assay: Induction of apoptosis in human RPMI8226 cells at 10 to 20 uM by annexin V/propidium iodide staining-based flow cytometric analysis; assay type: functional, cell-based; conditions: TDE = time-dependent effect; summary of the method: as §1
JJN-3 [16] = assay: Induction of apoptosis in human JJN-3 cells assessed as induction of PARP cleavage at 10 to 30 uM by Western blot analysis; assay type: functional, cell-based; summary of the method: as §2
[17] = biological target: T1, Signal transducer and activator of transcription 3; assay: Inhibition of Stat3-mediated luciferase expression in human XG6 cells at 15 to 30 uM after 6 hrs relative to control; assay type: cell-based; summary of the method: as §3
[18] = biological target: T1, Signal transducer and activator of transcription 3; assay: Inhibition of Stat3-mediated luciferase expression in human 8226 cells at 15 to 30 uM after 6 hrs relative to control; assay type: cell-based; summary of the method: as §3
JJN-3 [19] = assay: Inhibition of total Stat3 level in human JJN-3 cells at 10 to 30 uM after 6 hrs by Western blot analysis; assay type: functional, cell-based; summary of the method: as §2

T1 sequence (P40763 whole entry): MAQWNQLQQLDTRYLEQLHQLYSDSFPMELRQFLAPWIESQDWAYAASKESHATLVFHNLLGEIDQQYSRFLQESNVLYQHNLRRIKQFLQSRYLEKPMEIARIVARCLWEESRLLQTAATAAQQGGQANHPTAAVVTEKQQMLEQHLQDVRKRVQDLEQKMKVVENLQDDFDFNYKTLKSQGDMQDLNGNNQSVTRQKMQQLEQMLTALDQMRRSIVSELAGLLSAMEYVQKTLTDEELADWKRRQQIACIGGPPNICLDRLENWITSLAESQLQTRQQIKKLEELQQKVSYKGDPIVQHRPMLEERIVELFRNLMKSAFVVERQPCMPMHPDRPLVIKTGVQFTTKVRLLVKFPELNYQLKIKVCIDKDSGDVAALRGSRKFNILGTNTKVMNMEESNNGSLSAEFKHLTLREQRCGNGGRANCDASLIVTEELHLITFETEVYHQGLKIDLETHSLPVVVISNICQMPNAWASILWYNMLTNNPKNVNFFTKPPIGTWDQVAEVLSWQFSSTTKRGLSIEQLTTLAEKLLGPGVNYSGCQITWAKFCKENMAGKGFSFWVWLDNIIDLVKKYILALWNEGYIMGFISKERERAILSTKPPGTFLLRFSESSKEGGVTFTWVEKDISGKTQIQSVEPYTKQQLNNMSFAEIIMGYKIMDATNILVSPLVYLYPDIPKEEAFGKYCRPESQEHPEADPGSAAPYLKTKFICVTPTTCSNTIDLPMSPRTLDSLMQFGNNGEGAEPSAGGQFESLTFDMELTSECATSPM
Sequence of Tyrosine-protein kinase JAK1 (Homo sapiens) (P23458 whole entry): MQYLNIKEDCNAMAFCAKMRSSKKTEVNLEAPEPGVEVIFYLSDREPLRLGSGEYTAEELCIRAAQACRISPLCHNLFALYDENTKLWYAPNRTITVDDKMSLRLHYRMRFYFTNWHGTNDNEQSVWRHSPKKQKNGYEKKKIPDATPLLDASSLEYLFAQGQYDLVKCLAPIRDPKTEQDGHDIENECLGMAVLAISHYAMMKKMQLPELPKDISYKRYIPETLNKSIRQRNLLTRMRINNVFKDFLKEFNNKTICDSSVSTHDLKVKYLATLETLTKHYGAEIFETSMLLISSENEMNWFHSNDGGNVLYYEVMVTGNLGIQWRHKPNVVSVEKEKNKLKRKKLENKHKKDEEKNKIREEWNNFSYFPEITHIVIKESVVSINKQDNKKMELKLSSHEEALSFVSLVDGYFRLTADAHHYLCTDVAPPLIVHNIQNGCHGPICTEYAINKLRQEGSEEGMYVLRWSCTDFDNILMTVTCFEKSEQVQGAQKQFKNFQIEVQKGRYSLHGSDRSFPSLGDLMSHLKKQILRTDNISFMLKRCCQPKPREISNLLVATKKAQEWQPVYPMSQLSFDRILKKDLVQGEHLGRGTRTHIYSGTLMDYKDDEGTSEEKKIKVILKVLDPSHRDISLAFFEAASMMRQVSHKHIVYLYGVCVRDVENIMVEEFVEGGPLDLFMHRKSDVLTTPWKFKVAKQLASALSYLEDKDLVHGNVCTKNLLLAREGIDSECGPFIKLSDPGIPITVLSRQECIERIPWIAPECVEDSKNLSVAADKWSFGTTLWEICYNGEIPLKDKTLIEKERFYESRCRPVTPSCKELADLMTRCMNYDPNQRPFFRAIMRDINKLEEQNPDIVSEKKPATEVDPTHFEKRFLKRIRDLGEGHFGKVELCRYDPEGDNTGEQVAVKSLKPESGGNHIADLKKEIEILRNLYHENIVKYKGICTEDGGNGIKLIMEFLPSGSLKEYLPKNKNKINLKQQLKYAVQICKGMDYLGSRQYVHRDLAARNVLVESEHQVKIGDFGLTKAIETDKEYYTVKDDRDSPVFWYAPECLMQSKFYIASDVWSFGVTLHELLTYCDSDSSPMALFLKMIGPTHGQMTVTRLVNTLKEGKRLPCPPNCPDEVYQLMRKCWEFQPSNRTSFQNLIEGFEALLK
Sequence of Tyrosine-protein kinase JAK2 (Homo sapiens) (O60674 whole entry, the tested form may be a part): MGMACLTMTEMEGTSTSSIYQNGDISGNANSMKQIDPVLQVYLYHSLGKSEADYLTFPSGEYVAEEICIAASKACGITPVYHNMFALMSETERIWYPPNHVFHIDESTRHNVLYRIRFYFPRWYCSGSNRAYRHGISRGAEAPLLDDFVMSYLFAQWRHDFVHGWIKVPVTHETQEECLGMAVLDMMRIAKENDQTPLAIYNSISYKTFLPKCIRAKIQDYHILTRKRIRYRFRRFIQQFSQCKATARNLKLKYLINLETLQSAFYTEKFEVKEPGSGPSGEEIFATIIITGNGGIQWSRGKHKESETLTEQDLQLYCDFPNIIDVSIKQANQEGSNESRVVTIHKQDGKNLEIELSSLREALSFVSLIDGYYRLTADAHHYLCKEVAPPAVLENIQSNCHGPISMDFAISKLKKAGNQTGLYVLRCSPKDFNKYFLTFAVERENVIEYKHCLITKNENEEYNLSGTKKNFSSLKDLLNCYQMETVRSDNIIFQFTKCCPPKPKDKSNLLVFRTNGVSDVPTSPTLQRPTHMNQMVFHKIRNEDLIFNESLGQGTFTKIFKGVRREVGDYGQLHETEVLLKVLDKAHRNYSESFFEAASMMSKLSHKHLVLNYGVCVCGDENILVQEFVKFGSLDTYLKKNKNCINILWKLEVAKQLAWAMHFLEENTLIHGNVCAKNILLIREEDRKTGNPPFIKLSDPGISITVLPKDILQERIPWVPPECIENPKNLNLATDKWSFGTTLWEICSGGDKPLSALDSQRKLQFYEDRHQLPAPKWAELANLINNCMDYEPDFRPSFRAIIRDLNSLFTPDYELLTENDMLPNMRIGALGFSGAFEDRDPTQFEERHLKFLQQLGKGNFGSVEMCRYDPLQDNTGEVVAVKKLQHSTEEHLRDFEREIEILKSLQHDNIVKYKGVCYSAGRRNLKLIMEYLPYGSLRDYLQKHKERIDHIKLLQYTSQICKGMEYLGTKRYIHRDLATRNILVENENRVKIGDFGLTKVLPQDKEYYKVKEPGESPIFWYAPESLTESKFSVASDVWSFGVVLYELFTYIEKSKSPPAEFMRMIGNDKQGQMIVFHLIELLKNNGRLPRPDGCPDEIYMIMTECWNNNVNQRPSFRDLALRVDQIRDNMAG

## O=C(O)c1ccc(N(Cc2ccc(C3CCCCC3)cc2)C(=O)CN(Cc2ccccc2C(F)(F)F)S(=O)(=O)c2c(F)c(F)c(F)c(F)c2F)cc1O
XG6 [1]
  Activity: Active
RPMI-8226 [2]
  Activity: tde
JJN-3 [3]
  Activity: Active
XG6 [4]
  Activity: Active
[5]
  inhibition: 50%
[6]
  inhibition: 50%
JJN-3 [7]
  inhibition: inactive

## Cc1ccc(S(=O)(=O)N(CC(=O)N(Cc2ccc(C3CCCCC3)cc2)c2ccc(C(=O)O)c(O)c2)Cc2ccccc2C(F)(F)F)cc1
[8]
  Activity: Non-toxic
[9]
  Activity: Non-toxic
[10]
  Activity: 84%
[11]
  Activity: 84%
[12]
  Activity: 84%
JJN-3 [13]
  Activity: Active
XG6 [14]
  Activity: Active
RPMI-8226 [15]
  Activity: tde
JJN-3 [16]
  Activity: Active
[17]
  inhibition: 50%
[18]
  inhibition: 50%
JJN-3 [19]
  inhibition: inactive
